According to ChEMBL document CHEMBL1629518, “Structure-based approach to nanomolar, water soluble matrix metalloproteinases inhibitors (MMPIs)” (Eur J Med Chem, 2010):
≈ marks a conversion by molar mass, not a printed value.

Legend:
[1] = Solubility of the compound in water; assay type: physicochemical
Collagenase 3 = Collagenase 3 (Homo sapiens, UniProt P45452); assay: Inhibition of MMP13 by fluorimetric assay
In short: (§1)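 Enzyme source was the catalytic domain of each MMP. Inhibition was reported as Ki values.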

Neutrophil collagenase = Neutrophil collagenase (Homo sapiens, UniProt P22894); assay: Inhibition of MMP8 by fluorimetric assay; in short: as §1
Matrilysin = target: T1, Matrilysin (Homo sapiens, UniProt P09237); assay: Inhibition of MMP7 by fluorimetric assay; in short: as §1
T1 sequence (P09237 whole entry): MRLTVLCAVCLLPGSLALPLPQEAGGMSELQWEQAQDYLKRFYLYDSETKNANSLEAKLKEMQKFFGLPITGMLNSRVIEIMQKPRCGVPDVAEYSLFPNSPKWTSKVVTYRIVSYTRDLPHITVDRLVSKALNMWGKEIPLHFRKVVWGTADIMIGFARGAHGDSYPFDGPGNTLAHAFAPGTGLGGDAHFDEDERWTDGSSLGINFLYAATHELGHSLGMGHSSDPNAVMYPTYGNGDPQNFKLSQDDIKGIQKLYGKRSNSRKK

Interstitial collagenase = target: T2, Interstitial collagenase (Homo sapiens, UniProt P03956); assay: Inhibition of MMP1 by fluorimetric assay; in short: as §1
T2 sequence (P03956 whole entry): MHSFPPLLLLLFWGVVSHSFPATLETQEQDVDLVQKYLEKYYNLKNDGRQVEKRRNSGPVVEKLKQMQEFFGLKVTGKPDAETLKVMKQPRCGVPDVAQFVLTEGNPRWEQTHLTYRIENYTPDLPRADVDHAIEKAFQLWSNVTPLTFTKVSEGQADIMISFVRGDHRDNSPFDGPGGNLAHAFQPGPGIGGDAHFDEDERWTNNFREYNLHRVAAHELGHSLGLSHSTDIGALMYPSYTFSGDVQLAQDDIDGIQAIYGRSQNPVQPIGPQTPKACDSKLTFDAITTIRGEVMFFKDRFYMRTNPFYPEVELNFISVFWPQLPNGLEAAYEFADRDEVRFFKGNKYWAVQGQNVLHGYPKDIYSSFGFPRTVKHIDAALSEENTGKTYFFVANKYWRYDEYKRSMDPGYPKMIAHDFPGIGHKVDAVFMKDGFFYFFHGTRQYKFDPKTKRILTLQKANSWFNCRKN

[2] = target: Macrophage metalloelastase (Homo sapiens, UniProt P39900); assay: Inhibition of MMP12 by fluorimetric assay; in short: as §1
Chain of Macrophage metalloelastase (P39900 whole entry): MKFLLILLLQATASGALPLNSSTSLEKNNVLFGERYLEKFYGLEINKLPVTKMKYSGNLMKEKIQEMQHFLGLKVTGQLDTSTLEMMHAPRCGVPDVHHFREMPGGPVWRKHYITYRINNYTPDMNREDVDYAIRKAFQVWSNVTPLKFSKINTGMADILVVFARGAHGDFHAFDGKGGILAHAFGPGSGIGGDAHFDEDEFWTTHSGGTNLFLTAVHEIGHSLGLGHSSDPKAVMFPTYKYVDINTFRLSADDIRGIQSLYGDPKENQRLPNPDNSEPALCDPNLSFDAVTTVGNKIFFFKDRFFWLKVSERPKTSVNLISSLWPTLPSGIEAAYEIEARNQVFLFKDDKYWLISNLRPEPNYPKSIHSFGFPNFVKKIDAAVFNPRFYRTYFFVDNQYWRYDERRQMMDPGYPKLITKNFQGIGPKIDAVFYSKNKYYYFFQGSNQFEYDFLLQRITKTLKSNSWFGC

Chain of Neutrophil collagenase (P22894 whole entry): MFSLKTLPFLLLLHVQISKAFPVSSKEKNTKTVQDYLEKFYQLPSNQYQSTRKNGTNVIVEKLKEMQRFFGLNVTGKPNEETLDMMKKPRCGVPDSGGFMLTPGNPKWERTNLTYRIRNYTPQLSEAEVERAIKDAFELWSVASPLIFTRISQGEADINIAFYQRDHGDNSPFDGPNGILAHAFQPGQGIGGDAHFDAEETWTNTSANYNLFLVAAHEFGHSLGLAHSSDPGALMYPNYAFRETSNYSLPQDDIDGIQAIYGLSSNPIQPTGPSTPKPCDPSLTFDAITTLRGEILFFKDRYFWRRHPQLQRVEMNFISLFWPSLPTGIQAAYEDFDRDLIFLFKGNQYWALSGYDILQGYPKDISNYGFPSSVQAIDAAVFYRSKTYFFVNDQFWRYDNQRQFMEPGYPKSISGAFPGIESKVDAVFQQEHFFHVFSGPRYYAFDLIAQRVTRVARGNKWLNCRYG

SMILES	solubility [1]	Ki (Collagenase 3)	Ki (Neutrophil collagenase)	Ki (Matrilysin)	Ki (Interstitial collagenase)	Ki [2]
COc1ccc(S(=O)(=O)N(CCO[C@@H]2O[C@H](CO)[C@@H](O)[C@H](O)[C@H]2O)CC(=O)NO)cc1	20 mg/mL (≈ 42.9 mM)	1.7 nM	9.1 nM	2000 nM	286 nM	–
O=C(CN(CCO)S(=O)(=O)c1ccc(-c2ccccc2)cc1)NO	20 mg/mL (≈ 57.1 mM)	2.7 nM	4.6 nM	1600 nM	67 nM	–
COc1ccc(S(=O)(=O)N(CCO)CC(=O)NO)cc1	20 mg/mL (≈ 65.7 mM)	1 nM	13 nM	1500 nM	128 nM	7.6 nM
COc1ccc(S(=O)(=O)N(CC(=O)NO)C[C@H](O)CO)cc1	20 mg/mL (≈ 59.8 mM)	3.6 nM	24 nM	9000 nM	160 nM	8 nM
COc1ccc(S(=O)(=O)N(C[C@H](O)CO)[C@H](CO)C(=O)NO)cc1	20 mg/mL (≈ 54.9 mM)	1.7 nM	8 nM	344 nM	32 nM	7 nM
COc1ccc(S(=O)(=O)N[C@H](CO)C(=O)NO)cc1	20 mg/mL (≈ 68.9 mM)	2.2 nM	9 nM	823 nM	143 nM	6 nM
COc1ccc(S(=O)(=O)N[C@@H](C(=O)NO)[C@@H](C)O)cc1	20 mg/mL (≈ 65.7 mM)	2.9 nM	10 nM	984 nM	287 nM	11 nM
O=C(CN(CCO)S(=O)(=O)c1ccc(F)cc1)NO	20 mg/mL (≈ 68.4 mM)	46 nM	173 nM	3000 nM	151 nM	40 nM
O=C(CN(C[C@H](O)CO)S(=O)(=O)c1ccc(-c2ccccc2)cc1)NO	< 1 mg/mL	18 nM	48 nM	4000 nM	742 nM	60 nM
COc1ccc(S(=O)(=O)N(CC(=O)NO)CC(C)C)cc1	20 mg/mL (≈ 63.2 mM)	3.1 nM	9 nM	13000 nM	–	4.3 nM
